Rows were chosen to be rich in hits. Some 4.9% of all compounds tested hit in one or more screens of this group.
STAT1 inh: STAT1 signaling inhibition | NIH 3T3 STAT1-luciferase reporter, IFN-gamma, luminescence | inhibition, % at 5.5 µM | actives 0.35% (n = 200,000) | AID 920;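 active = inhibition above a set limit, the mean inhibition across all tested compounds plus 3 SD, cut at about 34% in these data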;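 note: 0% = IFN-gamma with DMSO and 100% = IFN-gamma with 300 µM nifuroxazide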
STAT3 inh: inhibitors of IL-6 induced STAT3 signaling; AID 862; actives 0.89% (n = 190,000); U3A cells, IL-6 STAT3-luciferase reporter, luminescence; host cell line lacks STAT1; inhibition, % at 5.5 µM;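 active = inhibition above the mean inhibition across all screened compounds plus 3 SD, cut at about 44% in these data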;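 note: 0% = DMSO only wells and 100% = 100 µM nifuroxazide control wells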
NF-kB neuron act: raises NF-kB expression in human neuronal cells; AID 1239; NF-kB reporter expression; hits give high values; fold change at 12.5 µM; actives 1.6% (n = 190,000); in the data active = fold change above about 3.3
APP 5'UTR act: APP 5'UTR luciferase reporter activation; SH-SY5Y APP 5'UTR luciferase reporter, luminescence; zero percent = DMSO vehicle wells; activation, % at 2 µM; actives 1% (n = 190,000);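 active = activation above a set limit, based on mean plus 3 SD of controls, cut at about 140% in these data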
STAT3 activator: STAT3 signaling activation. activation (% of control), % at 5.6 µM. actives 0.91% (n = 190,000). U3A cells, IL-6 STAT3-luciferase reporter, luminescence; 100% = signal with IL-6 EC80 alone;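 active = activation above the screen-wide mean of compound activation plus 3 SD, cut at about 130% in these data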;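 note: 0% = background luminescence of wells with medium and substrate only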
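Material: STAT1-lacking human U3A cells, STAT3 luciferase reporter | Benchmarks: IL-6-only wells as 100% reference | Probe or stimulus: IL-6 (33 ng/mL) | Timing: Compound 1 h, then IL-6 6 h at 37 °C | Detection: Luminescence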
STAT1 act: increases IFN-gamma driven STAT1 reporter signal | NIH 3T3 STAT1-luciferase reporter, luminescence; 100% = IFN-gamma alone, no compound | activation (% of control), % at 5.5 µM | actives 2.6% (n = 200,000);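 active = activation above the screen-wide mean activation plus 3 SD, cut at about 130% in these data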;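 note: raw ratio to IFN-gamma control signal so 100% means no change and 0% no light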
Active calls of the source: *; . = not tested or not shown.

SMILES	STAT1 inh	STAT3 inh	NF-kB neuron act	APP 5'UTR act	STAT3 activator	STAT1 act
COc1ccc(C(=O)Nc2nc3ccccc3c(=O)[nH]2)cc1	-25.9	32.3	4.01*	177.2*	77.2	123.9
COc1ccc(NC2=C(Cl)C(=O)N(CCc3ccccc3)C2=O)cc1	-47.3	1.7	2.83	86.6	100.4	142.3*
COC(=O)c1sc2nc3c(cc2c1N)COC(C)(C)C3	-48.4	3.1	4.18*	-10.6	98.4	142.1*
CC(=O)NC(=S)Nc1ccc2oc(-c3cc(F)c(F)cc3Cl)nc2c1	-16.4	-34.3	2.36	170.2*	132.0	114.9
O=C(Nc1ccc2nc3n(c(=O)c2c1)CCCCC3)c1ccccn1	-47.1	-6.2	3	134.4	105.2	145.2*
Cc1nn(C)c(C(=O)N/N=C/c2ccc(Br)cc2)c1Cl	3.9	9.5	1.08	2.6	91.6	96.6
CC1=CCC2([N+](=O)[O-])CN(CC(=O)O)CC1([N+](=O)[O-])C2 (configuration not stated)	-4.9	-3.5	1	35.8	101.5	104.8
Cc1ccc2nc3c(cc(C#N)c(=O)n3CC3CCCO3)c(=O)n2c1 (configuration not stated)	-12.2	-2.7	1	-12.2	106.0	112.9
CCC(=O)Nc1cccc(NC(=O)c2cc3ccccc3o2)c1	-52.5	8.0	2.88	88.7	96.6	147.6*
CC1(C)C2CCC(C2)C1(C)NC(=O)CNCC1CCCCC1 (configuration not stated)	4.8	-3.2	1.12	3.8	107.2	97.1
Cc1ccc(OCCSc2ncccn2)c(C)c1	-42.4	28.9	5.46*	167.8*	79.5	135.5*
Cc1cc(N)n2ncc(-c3ccc(Cl)cc3)c2n1	-44.3	-7.1	2.12	96.0	110.5	140.4*
Cc1ccc(NC(=S)NNC(=O)c2nn(C)c(C)c2Cl)cc1	-34.6	11.1	2.85	112.0	99.2	131.1*
Cc1[nH]n(-c2ccc([N+](=O)[O-])cc2)c(=O)c1N=Nc1nc2ccccc2s1	-3.2	-70.3	.	12.3	162.6*	103.0
Cn1cnnc1SCC(=O)Nc1ccc2nc(SCc3ccccc3F)sc2c1	-51.7	-15.6	2.94	71.8	114.1	145.8*
O=C(O)c1cc2c(s1)-c1ccccc1CC2	-3.0	-11.6	0.98	15.8	107.4	102.7
Cc1ccc(C(=O)Cn2nnc3ccccc32)cc1C	-47.4	-1.8	4.13*	119.2	101.7	143.2*
Cc1ccc(C2=Nc3ccc(Br)cc3C(c3ccncc3)=NN2)cc1	-12.5	4.5	1.14	16.4	98.1	109.7
O=C(Cn1nnc2ccccc21)OCc1ccccc1	-4.9	-0.2	1.07	-14.0	105.3	102.4
NCCCC[C@@H]1NC(=O)c2cc([N+](=O)[O-])cc(I)c2SC[C@@H](C(N)=O)NC(=O)[C@H](Cc2ccc(O)cc2)NC1=O	5.8	-11.7	0.94	8.6	107.4	94.7
Nc1nc(-c2ccccc2)nc(-c2ccccc2O)n1	3.0	-42.2	.	11.9	139.0*	97.2
COc1ccc(C(=O)N/N=C(\c2ccccc2)c2ccccn2)cc1	-0.6	7.2	3.16	-77.9	93.8	100.5
O=C(CSc1nccn1-c1ncc(C(F)(F)F)cc1Cl)c1ccc(Cl)cc1	-36.2	-101.1	0.67	-12.2	197.3*	132.6*
Cc1ccc(/C=N/NC(=O)Nc2ccccc2)o1	-54.4	-3.2	1.25	106.6	102.8	147.7*
Cc1ccc(-n2c(C)nnc2SCC(=O)NNC(=O)c2ccco2)cc1	-6.5	6.3	1.15	7.9	102.1	104.0
SMILES	STAT1 inh	STAT3 inh	NF-kB neuron act	APP 5'UTR act	STAT3 activator	STAT1 act
COc1ccc(C(=O)Cc2ccc3c(c2)OCO3)c(O)c1	-50.0	-14.7	2.52	129.1	110.5	147.1*
COc1cc(/C(C)=N/NC(=O)CSc2nncn2C)ccc1OCc1ccccc1Cl	-32.2	10.6	1	27.3	91.0	128.7*
O=C(CN1C(=O)CCC1=O)Nc1nc(-c2ccc3ccccc3c2)cs1	-42.9	12.6	1.9	-5.1	90.5	138.2*
CCOC(=O)c1cc(-c2ccc(N)cc2)sc1N	-42.8	1.5	3	19.3	102.1	139.4*
O=C(NN1C(=O)c2ccccc2C1=O)C1C2CCCCC21 (configuration not stated)	-4.6	4.3	0.97	-8.9	99.4	104.1
CCN(CC)c1ccc2cc(C(C)=O)c(=O)oc2c1	-1.1	-8.0	1.61	16.8	109.3	101.0
Cc1nc2cc(NCc3nc4ccccc4n3Cc3ccccc3)ccc2n1C	-38.3	6.4	0.55	131.3	97.9	135.1*
COc1ccccc1C(=O)NNC(=S)NC(=O)c1ccco1	7.7	-37.8	1.23	-2.4	126.5	93.0
CN(C)S(=O)(=O)c1cccc(-c2cn3cc(Cl)ccc3n2)c1	-12.9	-1.1	1.53	22.4	98.4	111.9
C(=C\c1ccccc1)/C=N/N1CCN(c2ccccn2)CC1	-34.9	10.9	2.1	17.1	98.3	132.0*
N#CCCNc1c(Cl)cc(Cl)cc1C(=O)O	2.3	-5.2	1.13	-0.7	108.0	97.9
Cc1cccc(-c2cc3nc4c(c(N5CCCC(O)C5)n3n2)CCC4)c1 (configuration not stated)	12.8	9.9	0.37	2.2	92.2	88.4
CN(C)S(=O)(=O)c1ccc2nc(NC(=O)c3cccnc3)sc2c1	-26.5	-4.9	1.63	83.2	105.9	121.0
O=C(NN=C1CCC(=NNC(=O)c2ccccn2)CC1)c1ccccn1	-42.8	-5.2	1.44	170.7*	106.4	137.5*
CCOC(=O)C(=O)Nc1cc(C)on1	7.5	9.6	1.19	34.0	93.3	92.0
Cc1cnc(NC(=O)C2CCCO2)s1 (configuration not stated)	-2.5	-0.8	1.1	16.5	104.5	102.4
CCc1cc(C(=O)N=Nc2c(O)[nH]c3c(Br)cc(Br)cc23)c2ccccc2n1	10.5	2.8	0.37	12.2	100.7	90.5
S=c1[nH]c2ccccc2o1	5.5	-38.5	1.26	-1.5	133.3*	93.5
Cc1ccc(S(=O)(=O)N2CCOCC2)cc1NC(=O)CNCC1CCCCC1	7.0	12.8	1.32	20.0	89.6	93.6
CC(C)(C)n1ncc2c(=O)n(CC(=O)NCc3ccco3)cnc21	-28.8	-21.0	1.94	69.9	119.0	126.7
COc1ccc(N=c2oc3ccccc3cc2C(=O)Nc2ccccn2)cc1OC	-39.9	0.9	1.66	18.7	104.4	137.3*
Cc1ccc2[nH]c3c(N4CCCCCC4)ncnc3c2c1	36.2*	67.5*	0.59	3.4	48.1	67.1
O=C(CNS(=O)(=O)c1ccccc1)Nc1cccc([N+](=O)[O-])c1	-1.4	2.9	0.93	20.5	103.8	100.4
O=C(NC(=S)Nc1ccccn1)c1ccco1	-35.8	9.6	2.27	99.6	94.1	132.0*

Assay outcomes from PubChem BioAssay.
